Source: ChEMBL document CHEMBL4616666, “Discovery of SHP2-D26 as a First, Potent, and Effective PROTAC Degrader of SHP2 Protein” (J Med Chem, 2020)

How the values were obtained:
[1] = tested on: KYSE-520 cell line; test: Growth inhibition of human KYSE520 cells measured after 4 days by WST8 assay; conditions: KYSE-520, 96 h
[2] = tested on: MV4-11; test: Growth inhibition of human MV4-11 cells measured after 4 days by WST8 assay; conditions: MV4-11, 96 h
[3] = target: T1, von Hippel-Lindau disease tumor suppressor/Tyrosine-protein phosphatase non-receptor type 11 (Homo sapiens, UniProt Q06124+P40337); test: Protac activity at VHL1/SHP2 in human KYSE520 cells assessed as induction of SHP2 degradation at 0.1 uM measured after 6 hrs by Western blot analysis relative to control; type: cell-based
T1 sequence (P40337 whole entry partner): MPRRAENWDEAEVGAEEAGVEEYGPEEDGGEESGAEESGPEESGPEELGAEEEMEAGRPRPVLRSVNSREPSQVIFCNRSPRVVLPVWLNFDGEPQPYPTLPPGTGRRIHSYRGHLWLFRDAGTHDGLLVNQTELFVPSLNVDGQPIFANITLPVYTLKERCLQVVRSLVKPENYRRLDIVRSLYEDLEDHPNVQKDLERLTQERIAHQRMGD
T1 sequence (Q06124 2-593 limits assumed): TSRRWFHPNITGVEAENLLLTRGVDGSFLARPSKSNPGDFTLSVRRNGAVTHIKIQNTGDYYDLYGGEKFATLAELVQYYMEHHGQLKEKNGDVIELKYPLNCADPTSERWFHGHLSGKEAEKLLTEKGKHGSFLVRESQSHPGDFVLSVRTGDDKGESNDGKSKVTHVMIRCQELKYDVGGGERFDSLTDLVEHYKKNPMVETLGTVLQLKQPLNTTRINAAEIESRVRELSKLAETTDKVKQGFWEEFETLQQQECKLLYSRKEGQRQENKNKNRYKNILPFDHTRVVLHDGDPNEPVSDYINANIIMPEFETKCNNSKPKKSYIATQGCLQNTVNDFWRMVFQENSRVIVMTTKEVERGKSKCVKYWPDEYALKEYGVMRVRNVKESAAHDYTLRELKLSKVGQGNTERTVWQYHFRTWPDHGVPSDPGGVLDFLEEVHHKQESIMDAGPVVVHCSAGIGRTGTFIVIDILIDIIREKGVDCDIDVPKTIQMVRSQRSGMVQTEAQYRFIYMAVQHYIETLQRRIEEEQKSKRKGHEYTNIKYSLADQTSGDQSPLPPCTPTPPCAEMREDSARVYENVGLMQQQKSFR
Procedure, shortened: (§1)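 KYSE520 cells in RPMI 1640 + 10% FBS, 37 °C, 5% CO2, were exposed to degrader for 6 h. SHP2 was measured by Western blot and densitometry, with background-subtracted band normalized to net GAPDH band. Values are the average of three independent experiments.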

[4] = target: T1, von Hippel-Lindau disease tumor suppressor/Tyrosine-protein phosphatase non-receptor type 11; test: Protac activity at VHL1/SHP2 in human KYSE520 cells assessed as induction of SHP2 degradation at 1 uM measured after 6 hrs by Western blot analysis relative to control; type: cell-based; procedure, shortened: as §1
[5] = target: T1, von Hippel-Lindau disease tumor suppressor/Tyrosine-protein phosphatase non-receptor type 11; test: Protac activity at VHL1/SHP2 in human MV4-11 cells assessed as induction of SHP2 degradation at 0.1 uM measured after 24 hrs by Western blot analysis relative to control; type: cell-based
Procedure, shortened: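 MV4;11 cells in IMDM + 10% FBS were exposed to degrader for 24 h. SHP2 was quantified by Western blot densitometry, with background-subtracted band divided by net GAPDH loading-control band. Average of three independent experiments.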

| Structure (SMILES) | IC50 [1] [µM] | IC50 [2] [µM] | Activity [3] [%] | Activity [4] [%] | Activity [5] [%] |
| --- | --- | --- | --- | --- | --- |
| CC1(N)CCN(c2cnc(-c3cccc(Cl)c3Cl)c(N)n2)CC1 | 18.2 | 1 |  |  |  |
| CC(=O)Nc1cccc(Sc2ncc(N3CCC(C)(N)CC3)nc2N)c1Cl | 39.4 | 6.6 |  |  |  |
| Cc1ncsc1-c1ccc([C@H](C)NC(=O)[C@@H]2C[C@@H](O)CN2C(=O)[C@@H](NC(=O)CCCCCCCCCCCNC(=O)CCC(=O)Nc2cccc(Sc3ncc(N4CCC(C)(N)CC4)nc3N)c2Cl)C(C)(C)C)cc1 |  |  | > 95 | > 95 |  |
| Cc1ncsc1-c1ccc([C@H](C)NC(=O)[C@@H]2C[C@@H](O)CN2C(=O)[C@@H](NC(=O)CCCCCCCCCCNC(=O)CCC(=O)Nc2cccc(Sc3ncc(N4CCC(C)(N)CC4)nc3N)c2Cl)C(C)(C)C)cc1 |  |  | > 95 | > 95 |  |
| Cc1ncsc1-c1ccc([C@H](C)NC(=O)[C@@H]2C[C@@H](O)CN2C(=O)[C@@H](NC(=O)CCCCCCCOc2ccc(NC(=O)CCC(=O)Nc3cccc(Sc4ncc(N5CCC(C)(N)CC5)nc4N)c3Cl)cc2)C(C)(C)C)cc1 |  |  | > 95 | > 95 | > 95 |
| Cc1ncsc1-c1ccc([C@H](C)NC(=O)[C@@H]2C[C@@H](O)CN2C(=O)[C@@H](NC(=O)CCNC(=O)CC(=O)Nc2cccc(Sc3ncc(N4CCC(C)(N)CC4)nc3N)c2Cl)C(C)(C)C)cc1 |  |  | 4 | 0 |  |
| Cc1ncsc1-c1ccc([C@H](C)NC(=O)[C@@H]2C[C@@H](O)CN2C(=O)[C@@H](NC(=O)CCCCCCCCCCCCCCC(=O)Nc2cccc(Sc3ncc(N4CCC(C)(N)CC4)nc3N)c2Cl)C(C)(C)C)cc1 (single isomer, unassigned) |  |  | 62 | 90 | 8 |
| Cc1ncsc1-c1ccc([C@H](C)NC(=O)[C@@H]2C[C@@H](O)CN2C(=O)[C@@H](NC(=O)CCCCCCCCCCCN2CCN(CC(=O)Nc3cccc(Sc4ncc(N5CCC(C)(N)CC5)nc4N)c3Cl)CC2)C(C)(C)C)cc1 (single isomer, unassigned) |  |  | 80 | > 95 | 6 |
| Cc1ncsc1-c1ccc([C@H](C)NC(=O)[C@@H]2C[C@@H](O)CN2C(=O)[C@@H](NC(=O)CCCCCCCCCCCNC(=O)CC(=O)Nc2cccc(Sc3ncc(N4CCC(C)(N)CC4)nc3N)c2Cl)C(C)(C)C)cc1 (single isomer, unassigned) |  |  | > 95 | 93 |  |
| Cc1ncsc1-c1ccc([C@H](C)NC(=O)[C@@H]2C[C@@H](O)CN2C(=O)[C@@H](NC(=O)CCCCCCCCCCCNC(=O)CCCC(=O)Nc2cccc(Sc3ncc(N4CCC(C)(N)CC4)nc3N)c2Cl)C(C)(C)C)cc1 (single isomer, unassigned) |  |  | > 95 | > 95 |  |
| Cc1ncsc1-c1ccc([C@H](C)NC(=O)[C@@H]2C[C@@H](O)CN2C(=O)[C@@H](NC(=O)CCCCCCCCCCN2CCN(CC(=O)Nc3cccc(Sc4ncc(N5CCC(C)(N)CC5)nc4N)c3Cl)CC2)C(C)(C)C)cc1 (single isomer, unassigned) |  |  | 85 | > 95 | 47 |
| Cc1ncsc1-c1ccc([C@H](C)NC(=O)[C@@H]2C[C@@H](O)CN2C(=O)[C@@H](NC(=O)CCCCCCCCCCNC(=O)CC(=O)Nc2cccc(Sc3ncc(N4CCC(C)(N)CC4)nc3N)c2Cl)C(C)(C)C)cc1 (single isomer, unassigned) |  |  | > 95 | > 95 |  |
| Cc1ncsc1-c1ccc([C@H](C)NC(=O)[C@@H]2C[C@@H](O)CN2C(=O)[C@@H](NC(=O)CCCCCCCCCN2CCN(C(=O)CCC(=O)Nc3cccc(Sc4ncc(N5CCC(C)(N)CC5)nc4N)c3Cl)CC2)C(C)(C)C)cc1 (single isomer, unassigned) |  |  | > 95 | > 95 | > 95 |
| Cc1ncsc1-c1ccc([C@H](C)NC(=O)[C@@H]2C[C@@H](O)CN2C(=O)[C@@H](NC(=O)CCCCCCCCCNC(=O)CC(=O)Nc2cccc(Sc3ncc(N4CCC(C)(N)CC4)nc3N)c2Cl)C(C)(C)C)cc1 (single isomer, unassigned) |  |  | > 95 | > 95 |  |
| Cc1ncsc1-c1ccc([C@H](C)NC(=O)[C@@H]2C[C@@H](O)CN2C(=O)[C@@H](NC(=O)CCCCCCCCNC(=O)CC(=O)Nc2cccc(Sc3ncc(N4CCC(C)(N)CC4)nc3N)c2Cl)C(C)(C)C)cc1 (single isomer, unassigned) |  |  | 81 | 80 |  |
| Cc1ncsc1-c1ccc([C@H](C)NC(=O)[C@@H]2C[C@@H](O)CN2C(=O)[C@@H](NC(=O)CCCCCCCNC(=O)CC(=O)Nc2cccc(Sc3ncc(N4CCC(C)(N)CC4)nc3N)c2Cl)C(C)(C)C)cc1 (single isomer, unassigned) |  |  | 20 | 14 |  |
| Cc1ncsc1-c1ccc([C@H](C)NC(=O)[C@@H]2C[C@@H](O)CN2C(=O)[C@@H](NC(=O)CCCCCCNC(=O)CC(=O)Nc2cccc(Sc3ncc(N4CCC(C)(N)CC4)nc3N)c2Cl)C(C)(C)C)cc1 (single isomer, unassigned) |  |  | 0 | 0 |  |
| Cc1ncsc1-c1ccc([C@H](C)NC(=O)[C@@H]2C[C@@H](O)CN2C(=O)[C@@H](NC(=O)CCCCCNC(=O)CC(=O)Nc2cccc(Sc3ncc(N4CCC(C)(N)CC4)nc3N)c2Cl)C(C)(C)C)cc1 (single isomer, unassigned) |  |  | 0 | 3 |  |
| Cc1ncsc1-c1ccc([C@H](C)NC(=O)[C@@H]2C[C@@H](O)CN2C(=O)[C@@H](NC(=O)CCCCN2CCN(CCCCNC(=O)CCC(=O)Nc3cccc(Sc4ncc(N5CCC(C)(N)CC5)nc4N)c3Cl)CC2)C(C)(C)C)cc1 (single isomer, unassigned) |  |  | 0 | 82 | 9 |
| Cc1ncsc1-c1ccc([C@H](C)NC(=O)[C@@H]2C[C@@H](O)CN2C(=O)[C@@H](NC(=O)CCCCNC(=O)CC(=O)Nc2cccc(Sc3ncc(N4CCC(C)(N)CC4)nc3N)c2Cl)C(C)(C)C)cc1 (single isomer, unassigned) |  |  | 13 | 6 |  |
| Cc1ncsc1-c1ccc([C@H](C)NC(=O)[C@@H]2C[C@@H](O)CN2C(=O)[C@@H](NC(=O)CCCNC(=O)CC(=O)Nc2cccc(Sc3ncc(N4CCC(C)(N)CC4)nc3N)c2Cl)C(C)(C)C)cc1 (single isomer, unassigned) |  |  | 9 | 7 |  |
| Cc1ncsc1-c1ccc([C@H](C)NC(=O)[C@@H]2C[C@@H](O)CN2C(=O)[C@@H](NC(=O)CCOCCOCCOCCNC(=O)CCC(=O)Nc2cccc(Sc3ncc(N4CCC(C)(N)CC4)nc3N)c2Cl)C(C)(C)C)cc1 (single isomer, unassigned) |  |  | 32 | 87 | 85 |
| Cc1ncsc1-c1ccc([C@H](C)NC(=O)[C@@H]2C[C@@H](O)CN2C(=O)[C@@H](NC(=O)COCCOCCOCCNC(=O)CCC(=O)Nc2cccc(Sc3ncc(N4CCC(C)(N)CC4)nc3N)c2Cl)C(C)(C)C)cc1 (single isomer, unassigned) |  |  | 80 | > 95 | > 95 |
| Cc1ncsc1-c1ccc([C@H](C)NC(=O)[C@@H]2C[C@@H](O)CN2C(=O)[C@@H](NC(=O)COCCOCCOCCOCCNC(=O)CCC(=O)Nc2cccc(Sc3ncc(N4CCC(C)(N)CC4)nc3N)c2Cl)C(C)(C)C)cc1 (single isomer, unassigned) |  |  | 53 | > 95 | 95 |
